Laboratory results from ChEMBL document CHEMBL5331102, “Novel S1R agonists counteracting NMDA excitotoxicity and oxidative stress: A step forward in the discovery of neuroprotective agents” (Eur J Med Chem, 2023).
Active and inactive are the calls of the source. The calls are words filed in the database; no cut-off is given here.

Key:
[1] = biological target: T1, Sigma non-opioid intracellular receptor 1 (Homo sapiens, UniProt Q99720); assay: Displacement of [3H]-(+)-pentazocine from sigma 1 receptor (unknown origin) at 25 nM by scintillation counting analysis; conditions: filed as agonist
Procedure, shortened: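 Single-concentration screen at 25 nM test compound against [3H](+)pentazocine (15 nM) at S1R; scintillation counting; result given as % inhibition of control specific binding, i.e. 100 minus measured/control specific binding ×100.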

[2] = biological target: Glutamate [NMDA] receptor (Homo sapiens) (UniProt Q05586+Q12879+Q13224+O15399+O60391+Q14957+Q8TCU5); assay: Displacement of [3H]CGP39653 from human NMDAR at 25 nM by scintillation counting analysis; assay type: protein-complex assay
Procedure, shortened: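 NMDA receptor binding with [3H]CGP39653 (5 nM) as radioligand, test compound at 25 nM; displacement read by scintillation counting and reported as % inhibition of control specific binding.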

[3] = biological target: Sigma intracellular receptor 2 (Homo sapiens, UniProt Q5BJF2); assay: Binding affinity to sigma 2 receptor (unknown origin) assessed as inhibition constant
Procedure, shortened: (§1)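 Radioligand displacement at S1R with [3H](+)pentazocine (15 nM) and at S2R with [3H]DTG (25 nM); S2R assay includes 1 μM cold (+)pentazocine to mask S1R sites. Bound radioactivity counted by scintillation. IC50 and Hill slope from non-linear Hill fit of competition curves; Ki by Cheng–Prusoff using radioligand concentration and KD from Scatchard plot.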

[4] = Selectivity index, ratio of Ki for sigma 2 receptor (unknown origin) to Ki for sigma 1 receptor (unknown origin)
[5] = biological target: T1, Sigma non-opioid intracellular receptor 1; assay: Binding affinity to sigma 1 receptor (unknown origin) assessed as inhibition constant; procedure, shortened: as §1
[6] = test system: PC-12; assay: Neuroprotective activity in rat PC12 cells assessed as induction of NGF-mediated neurite outgrowth at 0.5 uM in presence of NE-100 by neurite outgrowth assay; assay type: functional, cell-based
Procedure, shortened: (§2)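 PC12 cells stimulated with NGF (2.5 nM) and treated with compound up to 5 μM, alone or after pre-treatment with S1R antagonist NE-100 (3 μM); read-out is percentage of cells bearing neurite sprouts; mean ± SEM of three independent experiments.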

[7] = test system: PC-12; assay: Neuroprotective activity in rat PC12 cells assessed as induction of NGF-mediated neurite outgrowth at 0.5 uM by neurite outgrowth assay (Rvb=26 +/- 4%); assay type: functional; procedure, shortened: as §2
[8] = test system: SH-SY5Y; assay: Neuroprotective activity in human SH-SY5Y cells assessed as prevention of NMDA induced cytotoxicity by measuring cell viability at 0.1 to 0.5 uM incubated for 24 hrs in presence of NMDA by MTT assay; assay type: functional, cell-based; conditions: dose 0.1-0.5 µM
Procedure, shortened: (§3)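 SH-SY5Y cells (~7000/well) co-incubated 24 h at 37 °C in 2% FBS medium with toxic stimulus (NMDA 250 μM or oligomycin 2.5 μM) plus compound at 0.1–5 μM. Viability by MTT, expressed as % of control.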

[9] = test system: SH-SY5Y; assay: Cytotoxicity against human SH-SY5Y cells assessed as reduction in cell viability at 5 uM incubated for 72 hrs by MTT assay; assay type: toxicity, cell-based
Procedure, shortened: (§4)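 SH-SY5Y cells kept in DMEM/10% FBS, 2 mM glutamine, 37 °C, 5% CO2; ~7000 cells/well, after 1 day given compound (six concentrations, 0.1–100 μM; DMSO stocks 10 mM) in 2% FBS medium for 72 h. MTT (0.5% w/v, 2 h), formazan dissolved in DMSO, absorbance read; triplicates, % of untreated control.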

[10] = test system: SH-SY5Y; assay: Neuroprotective activity in human SH-SY5Y cells assessed as prevention of NMDA induced cytotoxicity by measuring cell viability at 1 to 5 uM incubated for 24 hrs in presence of NMDA by MTT assay; assay type: functional, cell-based; conditions: dose 1-5 µM; procedure, shortened: as §3
[11] = Cytotoxicity against human SH-SY5Y cells assessed as reduction in cell viability incubated for 72 hrs by MTT assay; assay type: toxicity, cell-based; procedure, shortened: as §4

T1 sequence (Q99720 whole entry): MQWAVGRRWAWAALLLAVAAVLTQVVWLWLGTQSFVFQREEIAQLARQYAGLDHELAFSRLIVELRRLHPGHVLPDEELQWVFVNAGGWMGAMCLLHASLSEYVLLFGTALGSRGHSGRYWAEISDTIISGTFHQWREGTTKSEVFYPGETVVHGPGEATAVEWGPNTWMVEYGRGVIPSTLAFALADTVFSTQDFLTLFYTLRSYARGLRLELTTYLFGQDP
Sigma intracellular receptor 2, sequence (Q5BJF2 whole entry): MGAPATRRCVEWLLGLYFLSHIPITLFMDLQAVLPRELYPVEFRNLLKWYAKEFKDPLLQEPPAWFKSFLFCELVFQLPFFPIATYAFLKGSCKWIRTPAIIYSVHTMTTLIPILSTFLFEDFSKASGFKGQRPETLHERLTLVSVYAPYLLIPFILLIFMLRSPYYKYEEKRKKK

SMILES	Ki [3]	Ratio Ki [4]	Ki [5]	further results
c1ccc(CN2CCN(CCSc3ccccc3)CC2)cc1				Activity [1]: > 95%; Activity [2]: < 11.9%
c1ccc(CN2CCN(CCCSC3CCCCC3)CC2)cc1				Activity [1]: > 95%; Activity [2]: < 11.9%
COc1ccc(CCN2CCN(CCCc3ccccc3)CC2)cc1OC [[11C]SA4503]	63 nM			
c1ccc(CC2CCN(CC3CSC4(CCCCC4)S3)CC2)cc1 (configuration not stated)	5 nM	0.4	12 nM	
CC1(C)SCC(CN2CCC(Cc3ccccc3)CC2)S1 (configuration not stated)	12 nM	24	0.5 nM	
C[C@H](CCN1CCCCC1)c1ccc(-c2ccccc2)cc1				Activity [6]: inactive; Activity [7]: 36%
CN(C)CC1CCOC1(c1ccccc1)c1ccccc1 (configuration not stated) [BLARCAMESINE]			6.3 nM	
CC12CC3CC(C)(C1)CC(N)(C3)C2 [MEMANTINE]				Activity [8]: Active; Activity [9]: 70%; Activity [10]: inactive; CC50 at 72 h [11]: 98000 nM
c1ccc(CN2CCN(CCCOC3CCCCC3)CC2)cc1				Activity [1]: > 95%; Activity [2]: < 11.9%

Second part, led by results:

Ki [3]	Ratio Ki [4]	Ki [5]	SMILES	further results
35 nM	47	0.74 nM	c1ccc(CN2CCN(CC3COC4(CCCCC4)O3)CC2)cc1 (configuration not stated)	
91 nM	70	1.3 nM	c1ccc(CN2CCN(CC3CSC4(CCCCC4)O3)CC2)cc1 (configuration not stated)	
	43		c1ccc(CN2CCN(CC3CSCS3)CC2)cc1 (configuration not stated)	
